The nature of test [1]: Binding affinity to 5'-biotin-labeled GCTAGTC-CAGGCTTTTGCCTGGACTAGC-3' DNA (unknown origin) by surface plasmon resonance assay. An outline of the steps:
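Biacore SPR at 25 °C. Biotinylated hairpin DNA is captured on a streptavidin SA chip. Polyamides are diluted from 4 mM DMSO stocks into HBS-EP (10 mM HEPES […], 0.15 M NaCl, 3 mM EDTA, 0.005% P20) with 0.1% DMSO, which is also the running buffer. Samples are injected at 5 μL/min over 6.25 nM–4 μM. Regeneration uses running buffer or 10 mM glycine-HCl, pH 1.5. KD is obtained by model fitting.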
For orientation: Surface plasmon resonance follows binding to a sensor surface in real time, without labels.

Test [2] is described as follows: Binding affinity to 5'-CCGAGTCCATACG-3' DNA (unknown origin) assessed as increase in fluorescence intensity at 200 nM by florescence assay relative to control. An outline of the steps:
(§1)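 Steady-state fluorescence of 200 nM pyrene conjugates mixed with target oligonucleotide duplex in 5 mM Na phosphate buffer, pH 7.0, 1% v/v DMF. Excitation at 345 nm, emission read at 386 nm. Measured at room temperature without oxygen removal. Intensity is compared with that of the conjugate alone.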

Test [3] in a line: Binding affinity to 5'-CGTATGGACTCGG-3' DNA (unknown origin) assessed as increase in fluorescence intensity at 200 nM by florescence assay relative to control. An outline of the steps: as §1

For orientation: Kd means the equilibrium constant for the complex coming apart. A lower Kd goes with a tighter complex.

Turning to `CC(=O)Nc1cn(C)c(C(=O)Nc2cn(C)c(C(=O)Nc3cc(C(=O)Nc4cc(C(=O)NCC[C@@H](NC(=O)CCNC(=O)CCCc5ccc6ccc7cccc8ccc5c6c78)C(=O)Nc5cn(C)c(C(=O)Nc6cc(C(=O)Nc7cc(C(=O)Nc8cc(C(=O)NCCC(=O)NCCCN(C)C)n(C)c8)n(C)c7)n(C)c6)n5)n(C)c4)n(C)c3)n2)n1`, the Kd in test [1] is 17.3 nM. Moreover, the fold change (FC) in test [2] and in test [3] was 4 throughout.

Compound `CN(C)CCCNC(=O)CCNC(=O)c1cc(NC(=O)c2cc(NC(=O)c3cc(NC(=O)c4nc(NC(=O)CCCNC(=O)c5cc(NC(=O)c6cc(NC(=O)c7nc(NC(=O)c8nc(NC(=O)CCNC(=O)CCNC(=O)CCCc9ccc%10ccc%11cccc%12ccc9c%10c%11%12)cn8C)cn7C)cn6C)cn5C)cn4C)cn3C)cn2C)cn1C` gave a Kd in test [1] of over 10000 nM. In addition, the fold change (FC) in test [2] and in test [3] was 3 each time.

The compound `CN(C)CCCNC(=O)CCNC(=O)c1cc(NC(=O)c2cc(NC(=O)c3cc(NC(=O)c4nc(NC(=O)CCCNC(=O)c5cc(NC(=O)c6cc(NC(=O)c7nc(NC(=O)c8nc(NC(=O)CCNC(=O)CCCc9ccc%10ccc%11cccc%12ccc9c%10c%11%12)cn8C)cn7C)cn6C)cn5C)cn4C)cn3C)cn2C)cn1C` gave a Kd in test [1] of over 10000 nM. The fold change (FC) in test [2] and in test [3] was 3 in each case.

Consider `CC(=O)Nc1cn(C)c(C(=O)Nc2cn(C)c(C(=O)Nc3cc(C(=O)Nc4cc(C(=O)NCC[C@@H](NC(=O)CCCc5ccc6ccc7cccc8ccc5c6c78)C(=O)Nc5cn(C)c(C(=O)Nc6cc(C(=O)Nc7cc(C(=O)Nc8cc(C(=O)NCCC(=O)NCCCN(C)C)n(C)c8)n(C)c7)n(C)c6)n5)n(C)c4)n(C)c3)n2)n1`, for which the Kd in test [1] worked out at 1740 nM. The fold change (FC) in test [2] and in test [3] was 7 throughout.

The record behind these values is ChEMBL document CHEMBL2311272, “Design of a new fluorescent probe: pyrrole/imidazole hairpin polyamides with pyrene conjugation at their γ-turn” (Bioorg Med Chem, 2013).
